The record followed here is PMC7918756 (The Journal of Experimental Medicine, 2021).

The subject of data set [1] is HASMCs (human primary bronchial smooth muscle cells). Kind of data set: impedance-based HASMC contraction assay. The class given is cell-based.
Another data set addresses dog TRPA1 (Canis lupus familiaris, UniProt A0A8I3Q1Q7). The data set is described as follows: CHO cell line FLIPR Ca2+ assay, CA-evoked. The format is cell-based.
The next data set has as its target human TRPV1 (Homo sapiens, UniProt Q8NER1). Kind of data set: Ca2+ responses evoked by 30 nM capsaicin. The format is cell-based.
Data set [2] is described as follows: Phase 1 SAD study, plasma PK. The format is in vivo, human. To be noted: healthy volunteers, dose increased from 75 mg to 600 mg. The gist of the method:
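Healthy volunteers in single-ascending-dose cohorts, randomised 6 test compound : 2 placebo, dosed fasted at 25, 75, 200 or 600 mg. Blood sampled before dose and at multiple time points after dose. Plasma concentrations measured by validated analytical methods.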

A short description of another data set: MDCK permeability. The class given is in vitro ADME, canine. To be noted: dog. A digest of the protocol: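 MDCK cells were seeded at 2.5 × 10^5 cells/ml and grown 4 d at 37°C, 5% CO2. Medium was DMEM/Earle's balanced salt solution with 10% FBS, renewed on day 2 and the day before the assay.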
For another data set, the target named is T1, human TRPC6 (Homo sapiens, UniProt Q9Y210).
T1 sequence (Q9Y210 1-931): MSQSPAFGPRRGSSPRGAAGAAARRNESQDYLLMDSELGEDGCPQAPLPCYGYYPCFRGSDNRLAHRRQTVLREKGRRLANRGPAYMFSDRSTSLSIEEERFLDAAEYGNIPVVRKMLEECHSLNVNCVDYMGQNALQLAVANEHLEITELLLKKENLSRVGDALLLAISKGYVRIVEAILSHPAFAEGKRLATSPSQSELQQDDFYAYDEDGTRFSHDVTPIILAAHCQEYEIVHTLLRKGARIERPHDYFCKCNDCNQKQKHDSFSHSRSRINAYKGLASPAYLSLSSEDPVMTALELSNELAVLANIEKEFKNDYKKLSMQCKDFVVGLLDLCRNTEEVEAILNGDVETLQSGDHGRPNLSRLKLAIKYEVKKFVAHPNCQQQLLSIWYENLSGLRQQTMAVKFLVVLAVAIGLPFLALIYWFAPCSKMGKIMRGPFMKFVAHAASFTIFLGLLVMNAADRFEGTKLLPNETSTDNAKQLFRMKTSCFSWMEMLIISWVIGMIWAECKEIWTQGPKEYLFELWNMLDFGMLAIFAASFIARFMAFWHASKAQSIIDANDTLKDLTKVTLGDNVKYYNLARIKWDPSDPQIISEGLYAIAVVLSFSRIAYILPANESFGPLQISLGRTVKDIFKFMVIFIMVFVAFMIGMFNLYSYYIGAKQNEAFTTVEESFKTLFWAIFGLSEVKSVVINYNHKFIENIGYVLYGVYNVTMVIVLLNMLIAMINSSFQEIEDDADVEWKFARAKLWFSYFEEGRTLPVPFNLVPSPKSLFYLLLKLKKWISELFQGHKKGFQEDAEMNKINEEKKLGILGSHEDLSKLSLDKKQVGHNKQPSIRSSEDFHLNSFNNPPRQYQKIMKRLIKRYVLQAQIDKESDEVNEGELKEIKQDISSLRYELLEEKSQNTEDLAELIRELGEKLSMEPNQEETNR
The data set is described as follows: membrane potential assay using 75 μM carbochol. The class given is cell-based.

The next data set concerns the target mouse TRPA1 (Mus musculus, UniProt Q8BLA8). Kind of data set: CHO cell line FLIPR Ca2+ assay, CA-evoked. The class given is cell-based. A digest of the protocol: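 Mouse TRPA1-expressing CHO cells, fluorescent Ca2+ dye loaded, were exposed 10 min to a test compound concentration series and then challenged with cinnamaldehyde. Peak fluorescence responses were used to derive concentration-dependent inhibition.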

Data set [3] concerns rats. The data set is described as follows: AITC-induced nocifensive behavior in rats. The format is in vivo, rat. The gist of the method:
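Rats pretreated with test compound at the indicated doses, then given intraplantar AITC. Nocifensive behaviour scored as flinching plus hind paw–directed licking and biting. Data reported as mean ± SEM.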

For the next data set, the target named is guinea pig TRPA1 (Cavia porcellus, UniProt H0VJD1). The data set is described as follows: CHO cell line FLIPR Ca2+ assay, CA-evoked. The format is cell-based.
The subject of data set [4] is healthy volunteers. The data set is described as follows: Phase 1 SAD study, safety and tolerability. The class given is in vivo, human. To be noted: single oral dose 25-600 mg. A digest of the protocol:
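Healthy volunteers received a single oral dose, fasted, randomised 6 active:2 placebo per cohort at 25, 75, 200 or 600 mg. Safety and tolerability was the primary outcome. Escalation targeted about two- to threefold exposure increases, decided after review of safety and PK data up to 72 h post-dose.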

The next data set relates to HASMCs. The data set is described as follows: calcium imaging, AITC-induced calcium flux in primary cells. The class given is cell-based, human. The settings on record: HASMCs treated with TRPA1 agonist AITC. A digest of the protocol:
(§1)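 Cells were imaged 15–24 h after plating, with fluorescence sampled at 0.5 Hz. TRPA1 activity was evoked by perfusing saline containing 50 µM AITC.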
Background: Calcium flux is commonly read through the fluorescence of an indicator in the cells.

Data set [5] relates to guinea pigs. The data set is described as follows: OVA challenge model of asthma in guinea pigs. To be noted: single oral administration of 70 mg/kg. The class given is in vivo, guinea pig. The gist of the method:
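Hartley guinea pigs were immunised i.p. on days 0 and 7 with 100 mg OVA plus 80 mg alum in PBS. On day 28 they were challenged with nebulised 0.1% OVA in PBS for 30 min. Vehicle or test compound was given by gavage 3 h before challenge. Animals were euthanised 24 h later, with aortic blood taken for PK.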

A further data set deals with human TRPM8 (Homo sapiens, UniProt Q7Z2W7). Kind of data set: Ca2+ responses evoked by 50 μM menthol. The format is cell-based.
In data set [6] the test system is cross-species hepatocytes. Kind of data set: hepatocyte metabolic stability, cross-species summary. The class given is in vitro ADME. A digest of the protocol: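 Test compound at 1 µM was incubated with pooled cryopreserved hepatocytes from female CD-1 mouse, male Sprague-Dawley rat, male beagle dog, male cynomolgus monkey and mixed-gender human.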
Data set [7] deals with healthy volunteers. Kind of data set: Phase 1 SAD study, AITC skin challenge. The class given is in vivo, human. A digest of the protocol: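 Randomised, double-blind, single ascending oral dose study in fasted healthy volunteers: six active and two placebo per cohort, at 25, 75, 200 or 600 mg (tablets). AITC skin challenge was at 3 h (25 mg), 8 h (75 mg) or 6 h (200/600 mg) post-dose. DBF was recorded by LSCI from 2 min before to 21 min after AITC. Pain and itch were rated 0–10 at 2–20 min. DBF AUC0–10 min and maximal scores were compared with pooled placebo (Dunnett's); plasma concentrations were measured by validated bioanalysis.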

The nature of data set [8]: IV/PO PK, summary across preclinical species. The class given is in vivo.
In data set [9] the test system is guinea pigs. Kind of data set: AITC-induced dermal blood flow. The format is in vivo, guinea pig. To be noted: oral 5, 15 or 45 mg/kg, 3.5 h before AITC skin challenge. The gist of the method: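 Female Hartley guinea pigs, 5 wk old, were dosed orally with 0, 5, 15 or 45 mg/kg test compound in 85% MCT/15% DMSO, 3.5 h before topical AITC. Dermal blood flow was imaged by laser speckle contrast imaging. Traces were normalised to fold-change against the mean pre-AITC baseline.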

The subject of data set [10] is rats. The data set is described as follows: AITC-induced vascular leakage. The format is in vivo, rat. The settings on record: rats, 1, 3 and 10 mg/kg, 3 h before topical AITC. The gist of the method: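 Rats dosed 3 h beforehand were given 2% Evans blue i.v. (saline, 2.5 ml/kg) under isoflurane. Then 25 µl 20% AITC went on one ear and mineral oil on the other. Ear thickness was measured. At 20 min after AITC, dye was extracted in formamide (24 h, 65°C) and read at 620 nm.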

Data set [11] has as its system rats. Kind of data set: OVA challenge model of asthma in rats. The class given is in vivo, rat. To be noted: oral. The gist of the method:
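Sensitised Brown Norway rats were challenged from day 28 with aerosolised 2% OVA in PBS, 30 min daily for 4 consecutive days. Vehicle or test compound was gavaged 3 h before each challenge; dexamethasone 5 mg/kg orally was the positive control. BALF was collected 24 h after the final treatment, eight rats per group.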

Another data set has as its system HLFs. The data set is described as follows: calcium imaging, AITC-induced calcium flux in primary cells. The class given is cell-based, human. To be noted: HLFs treated with TRPA1 agonist AITC. The gist of the method:
as §1

Data set [12] has as its system rats. The data set is described as follows: AITC-induced dermal blood flow. The class given is in vivo, rat. To be noted: oral 3 or 10 mg/kg, 3 h before AITC skin challenge. The gist of the method: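 Rats dosed orally 3 h before imaging with 0, 3.0 or 10.0 mg/kg test compound in 85% MCT / 15% DMSO. Topical AITC skin challenge. Dermal blood flow recorded by laser speckle contrast imaging. Traces normalised to fold-change by subtracting and dividing by the mean baseline DBF before AITC. DBF rise-time and maximal level assessed.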

Data set [13] deals with cynomolgus (cyno) monkey TRPA1 (Macaca fascicularis, UniProt A0A2K5VSJ1). The data set is described as follows: CHO cell line FLIPR Ca2+ assay, CA-evoked. The format is cell-based.
Chain of cynomolgus (cyno) monkey TRPA1 (A0A2K5VSJ1 26-1144): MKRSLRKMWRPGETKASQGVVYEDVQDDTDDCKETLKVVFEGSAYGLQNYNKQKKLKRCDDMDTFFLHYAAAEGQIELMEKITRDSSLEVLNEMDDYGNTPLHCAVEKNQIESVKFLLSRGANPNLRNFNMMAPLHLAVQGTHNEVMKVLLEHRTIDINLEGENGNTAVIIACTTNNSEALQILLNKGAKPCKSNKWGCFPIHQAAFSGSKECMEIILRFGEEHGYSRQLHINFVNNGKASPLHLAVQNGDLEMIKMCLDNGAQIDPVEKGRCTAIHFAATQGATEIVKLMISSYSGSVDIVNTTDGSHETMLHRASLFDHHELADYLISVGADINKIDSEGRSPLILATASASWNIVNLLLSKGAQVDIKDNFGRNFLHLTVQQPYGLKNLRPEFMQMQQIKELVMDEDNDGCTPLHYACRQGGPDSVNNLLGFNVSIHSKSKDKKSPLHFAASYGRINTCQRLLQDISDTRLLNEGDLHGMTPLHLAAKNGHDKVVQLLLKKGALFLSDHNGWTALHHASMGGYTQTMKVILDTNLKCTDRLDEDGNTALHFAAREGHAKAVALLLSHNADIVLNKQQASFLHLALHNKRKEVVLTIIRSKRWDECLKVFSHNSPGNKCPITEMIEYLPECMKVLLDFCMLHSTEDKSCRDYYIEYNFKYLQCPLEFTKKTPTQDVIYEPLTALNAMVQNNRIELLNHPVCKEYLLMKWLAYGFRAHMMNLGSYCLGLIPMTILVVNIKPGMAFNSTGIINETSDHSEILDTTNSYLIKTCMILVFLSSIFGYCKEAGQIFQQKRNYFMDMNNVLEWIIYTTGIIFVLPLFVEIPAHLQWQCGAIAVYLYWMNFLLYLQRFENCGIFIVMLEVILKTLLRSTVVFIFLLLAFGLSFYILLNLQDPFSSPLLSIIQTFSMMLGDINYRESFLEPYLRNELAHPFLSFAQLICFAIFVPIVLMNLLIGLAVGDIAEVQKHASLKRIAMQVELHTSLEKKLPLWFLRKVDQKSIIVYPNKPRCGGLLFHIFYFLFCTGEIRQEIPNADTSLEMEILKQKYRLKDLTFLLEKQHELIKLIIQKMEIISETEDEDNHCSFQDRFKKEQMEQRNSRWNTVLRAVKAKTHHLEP

Chain of human TRPM8 (Q7Z2W7 whole entry): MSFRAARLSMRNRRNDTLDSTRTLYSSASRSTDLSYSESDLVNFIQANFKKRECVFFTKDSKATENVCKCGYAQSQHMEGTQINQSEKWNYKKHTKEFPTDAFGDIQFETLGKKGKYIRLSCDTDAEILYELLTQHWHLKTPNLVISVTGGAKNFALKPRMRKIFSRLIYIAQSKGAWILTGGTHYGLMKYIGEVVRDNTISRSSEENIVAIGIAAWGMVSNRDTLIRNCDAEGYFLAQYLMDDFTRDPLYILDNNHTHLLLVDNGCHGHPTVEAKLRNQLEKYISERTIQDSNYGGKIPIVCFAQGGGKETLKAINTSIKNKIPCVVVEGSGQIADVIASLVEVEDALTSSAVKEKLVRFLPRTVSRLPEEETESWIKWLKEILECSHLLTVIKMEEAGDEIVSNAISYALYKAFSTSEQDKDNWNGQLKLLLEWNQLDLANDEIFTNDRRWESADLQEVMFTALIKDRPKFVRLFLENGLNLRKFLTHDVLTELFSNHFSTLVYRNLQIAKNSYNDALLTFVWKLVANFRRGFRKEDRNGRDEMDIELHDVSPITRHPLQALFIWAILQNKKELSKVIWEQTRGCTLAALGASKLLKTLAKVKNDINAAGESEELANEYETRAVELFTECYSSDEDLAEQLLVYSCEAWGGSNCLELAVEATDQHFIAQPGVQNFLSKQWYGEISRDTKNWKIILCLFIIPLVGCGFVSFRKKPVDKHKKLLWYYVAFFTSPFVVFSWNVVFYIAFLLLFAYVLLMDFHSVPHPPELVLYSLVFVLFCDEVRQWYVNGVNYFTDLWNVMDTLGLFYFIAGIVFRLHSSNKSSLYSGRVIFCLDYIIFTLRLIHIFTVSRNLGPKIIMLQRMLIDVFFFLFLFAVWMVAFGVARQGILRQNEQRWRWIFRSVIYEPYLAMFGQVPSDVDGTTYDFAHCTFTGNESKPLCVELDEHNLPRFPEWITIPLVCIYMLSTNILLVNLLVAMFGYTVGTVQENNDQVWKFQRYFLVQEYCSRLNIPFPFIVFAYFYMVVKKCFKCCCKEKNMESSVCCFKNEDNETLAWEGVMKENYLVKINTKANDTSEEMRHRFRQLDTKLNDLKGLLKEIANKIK
Chain of mouse TRPA1 (Q8BLA8 whole entry): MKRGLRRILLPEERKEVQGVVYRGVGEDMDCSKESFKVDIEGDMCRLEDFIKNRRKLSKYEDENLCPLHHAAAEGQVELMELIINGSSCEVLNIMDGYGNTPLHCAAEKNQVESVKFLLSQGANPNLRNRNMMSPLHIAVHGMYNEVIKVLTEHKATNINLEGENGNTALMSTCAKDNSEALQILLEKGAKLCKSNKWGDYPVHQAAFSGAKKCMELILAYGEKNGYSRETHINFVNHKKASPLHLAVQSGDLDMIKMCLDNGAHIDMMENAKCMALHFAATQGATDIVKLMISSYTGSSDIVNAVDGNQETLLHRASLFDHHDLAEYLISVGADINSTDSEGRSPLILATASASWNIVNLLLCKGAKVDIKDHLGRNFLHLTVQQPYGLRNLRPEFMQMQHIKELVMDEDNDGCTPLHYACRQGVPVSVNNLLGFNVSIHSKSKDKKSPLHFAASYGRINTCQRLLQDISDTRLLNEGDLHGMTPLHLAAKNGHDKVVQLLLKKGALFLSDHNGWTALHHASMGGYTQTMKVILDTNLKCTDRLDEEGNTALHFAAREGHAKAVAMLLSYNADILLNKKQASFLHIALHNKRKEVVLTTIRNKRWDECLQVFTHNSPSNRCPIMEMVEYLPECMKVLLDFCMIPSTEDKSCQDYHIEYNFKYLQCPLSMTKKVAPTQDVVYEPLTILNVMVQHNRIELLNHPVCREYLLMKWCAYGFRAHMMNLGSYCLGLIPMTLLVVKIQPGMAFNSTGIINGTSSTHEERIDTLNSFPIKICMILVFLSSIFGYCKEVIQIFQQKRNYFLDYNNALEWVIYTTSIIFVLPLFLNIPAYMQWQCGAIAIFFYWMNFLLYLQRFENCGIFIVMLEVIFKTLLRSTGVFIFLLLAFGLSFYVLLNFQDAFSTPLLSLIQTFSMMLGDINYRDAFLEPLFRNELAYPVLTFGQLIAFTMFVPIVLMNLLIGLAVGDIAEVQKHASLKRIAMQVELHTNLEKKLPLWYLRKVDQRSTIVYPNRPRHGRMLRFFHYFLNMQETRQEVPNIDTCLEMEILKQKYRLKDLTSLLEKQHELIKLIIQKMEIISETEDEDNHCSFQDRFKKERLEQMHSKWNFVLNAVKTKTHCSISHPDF
Chain of dog TRPA1 (A0A8I3Q1Q7 1-1118): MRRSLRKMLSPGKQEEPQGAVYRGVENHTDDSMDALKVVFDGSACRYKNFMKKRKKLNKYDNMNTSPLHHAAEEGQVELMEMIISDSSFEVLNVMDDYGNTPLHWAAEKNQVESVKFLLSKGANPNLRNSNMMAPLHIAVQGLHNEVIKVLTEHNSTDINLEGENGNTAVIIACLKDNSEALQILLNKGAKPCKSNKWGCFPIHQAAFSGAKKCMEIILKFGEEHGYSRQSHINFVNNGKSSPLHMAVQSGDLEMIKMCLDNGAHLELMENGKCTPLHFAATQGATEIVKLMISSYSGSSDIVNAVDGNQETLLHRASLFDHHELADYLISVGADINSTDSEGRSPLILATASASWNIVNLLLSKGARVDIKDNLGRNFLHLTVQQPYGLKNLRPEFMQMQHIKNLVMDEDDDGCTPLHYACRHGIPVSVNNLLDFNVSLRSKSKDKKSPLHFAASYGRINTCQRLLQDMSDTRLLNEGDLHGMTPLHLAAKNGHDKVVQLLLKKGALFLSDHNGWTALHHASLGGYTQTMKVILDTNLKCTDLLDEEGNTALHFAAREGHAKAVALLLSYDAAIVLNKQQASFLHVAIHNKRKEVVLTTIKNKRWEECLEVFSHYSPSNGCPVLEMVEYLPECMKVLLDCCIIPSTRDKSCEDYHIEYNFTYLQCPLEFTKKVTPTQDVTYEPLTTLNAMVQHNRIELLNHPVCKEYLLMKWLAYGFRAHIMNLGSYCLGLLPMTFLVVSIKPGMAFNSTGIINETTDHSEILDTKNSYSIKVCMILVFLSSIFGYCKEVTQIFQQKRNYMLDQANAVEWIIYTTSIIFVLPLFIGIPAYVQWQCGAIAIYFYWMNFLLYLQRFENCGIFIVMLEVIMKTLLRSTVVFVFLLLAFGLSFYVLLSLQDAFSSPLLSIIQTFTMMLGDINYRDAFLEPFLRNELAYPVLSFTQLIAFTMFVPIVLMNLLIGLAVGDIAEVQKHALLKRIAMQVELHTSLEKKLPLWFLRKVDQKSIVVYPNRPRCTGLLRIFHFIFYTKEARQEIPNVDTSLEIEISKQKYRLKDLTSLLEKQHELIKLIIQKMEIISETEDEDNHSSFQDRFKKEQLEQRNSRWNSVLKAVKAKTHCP

`CCC(=N\O)/C(C)=C/c1ccc(F)cc1` [A-967079, reference compound]: the “times less potent than GDC-0334” value in data set [1] (HASMC contraction assay (Fig. 2 C)) was about 500 times.
With `C[C@H]1[C@H](F)C[C@@H](C(=O)NCc2cc(-c3cnc(C(F)(F)F)nc3)ncc2C(F)(F)F)N1S(=O)(=O)c1ccc(F)cc1` [GDC-0334, (2S,4R,5S)-4-fluoro-1-(4-fluorophenylsulfonyl)-5-methyl-N-((5-(trifluoromethyl)-2-(2-(trifluoromethyl)pyrimidin-5-yl)pyridin-4-yl)methyl)pyrrolidine-2-carboxamide], the IC50 – broadly, the concentration at which inhibition is half-maximal – is 102 nM against dog TRPA1; over 10000 nM against human TRPV1; over 10000 nM at human TRPC6; 2.7 nM against mouse TRPA1; 1.8 nM in [1] (Homo sapiens, HASMC, read-out: HASMC contraction IC50); 11.1 nM against guinea pig TRPA1. The IC50 against human TRPM8 is over 10000 nM; in data set [13], 3.6 nM. In addition, in [2], the “exposures (Cmax, AUC0–24h, AUC0–72h) vs dose” value is recorded as “Approximately dose-proportional increases”. The Papp A→B (in general, how fast a substance crosses the layer from the apical side) at 180 min, 10 µM in the data set “MDCK permeability” was 18.9 ×10⁻⁶ cm/s. For the same compound, the AITC-induced nocifensive behavior entry in the data set with rats [3] (3-mg/kg dose) is listed as “suppression comparable to that of Trpa1^−/− rats”; in the data set on rats [3] (pretreatment, indicated doses), “reduced AITC-induced nocifensive behavior in a dose-dependent manner”. In addition, the “TEAEs thought to be related to treatment” value in the data set on healthy volunteers [4] was “one case of mild headache”. In addition, the “serious TEAEs” value in the data set on healthy volunteers [4] was “no serious treatment-emergent AEs”. Further, the tolerability entry in the data set with healthy volunteers [4] is reported as “well tolerated with only mild or moderate adverse events”. For the same compound, the “effect on AITC-induced calcium flux” value in the data set with HASMCs and in the data set with HLFs was “inhibited calcium flux” in each case. In addition, the “BALF infiltrates to the airways” value in the data set with guinea pigs [5] is on record as “significantly reduced BALF infiltrates”. In data set [6], the “metabolite stability in cross-species hepatocytes” value is “moderate to high”. Also, the “AITC-induced pain and itch” value in the data set on healthy volunteers [7] (healthy volunteers dosed with 600 mg) is “near-complete inhibition”; with healthy volunteers [7] (healthy volunteers, 25-600 mg vs placebo, verbal rating 0–10) it was “dose dependently reduced”. For the same compound, the “DBF response to the AITC skin challenge” value with healthy volunteers [7] (healthy volunteers, AITC challenge 3–8 h after oral dosing) is “strong PD effect”. For the same compound, the “free plasma concentration with near-complete inhibition of AITC-induced DBF” value in the data set with healthy volunteers [7] (healthy volunteers, free plasma) is over 4.92 nM. Moreover, the “plasma concentration with near-complete inhibition of AITC-induced DBF” value in the data set with healthy volunteers [7] (healthy volunteers, total plasma) is over 250 ng/mL. Besides, the clearances entry in data set [8] was “low to moderate”. Besides, the “AITC-induced DBF” value was “dose-dependent reduction” with guinea pigs [9]; “Dose-dependent decreases in the DBF rise-times and maximal levels” with rats [12]. Moreover, the “Evans blue perfusion (AITC-induced vascular leakage)” value with rats [10] is given as “Dose-dependent reductions”. Moreover, the “substance P (SP) in BALF after OVA challenge” value with rats [11] is “significantly blunted an increase”.
